According to ChEMBL document CHEMBL1123998, “Radioiodinated benzodiazepines: agents for mapping glial tumors” (J Med Chem, 1988):

Columns and labels:
[1] = target: GABA-A receptor; anion channel; experiment: Binding affinity for GABA-A benzodiazepine receptor of rat brain
Summary of the method: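 Frozen rat brain (central receptor) and kidney (peripheral site) sections, 20 μm, were prewashed 3 × 5 min in 50 mM Tris pH 7.4 at 0 °C. They were incubated 90 min with 5 nM [³H]flunitrazepam plus graded competitor, with 1 μM PK 11195 defining nonspecific binding. Film autoradiography (10 days, ¹⁴C standards) was read by densitometry. Ki = IC50/(1+[L]/Kd), Kd 40 nM; N = 3.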

[2] = target: Translocator protein (Rattus norvegicus, UniProt P16257); experiment: Binding affinity for peripheral benzodiazepine receptor of rat kidney
[3] = target: Translocator protein (Rattus norvegicus) (UniProt P16257); experiment: Reduced radioligand binding following 30 min intravenous 10 mg/kg PK11195 in adrenal tissue; type: functional, organism-based; design: dose 10 mg/kg; conditions: at 10 mg/kg
[4] = species on record: Rattus norvegicus; experiment: Radioligand binding in heart tissue after 24 hr r; type: functional
Summary of the method: (§1)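 Male Sprague-Dawley rats (160–265 g) under light ether received 16–19 μCi ¹²⁵I-ligand in 0.20–0.25 mL 15:85 EtOH/PBS pH 6.0 via the femoral vein. They were decapitated at 5 min, 30 min, 2, 6 or 24 h, and tissues were weighed and gamma-counted. Results are % injected dose/g wet tissue, normalized to a 200-g rat; N = 5 per time point.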

[5] = species on record: Rattus norvegicus; experiment: Radioligand binding in kidney tissue after 24 hr r; type: functional; summary of the method: as §1
[6] = species on record: Rattus norvegicus; experiment: Radioligand binding in adrenal tissue after 2 hr; type: functional; summary of the method: as §1
[7] = species on record: Rattus norvegicus; experiment: Radioligand binding in blood after 2 hr; type: functional; summary of the method: as §1
[8] = species on record: Rattus norvegicus; experiment: Radioligand binding in brain tissue after 2 hr; type: functional; summary of the method: as §1
[9] = species on record: Rattus norvegicus; experiment: Radioligand binding in heart tissue after 2 hr; type: functional; summary of the method: as §1
[10] = species on record: Rattus norvegicus; experiment: Radioligand binding in kidney tissue after 2 hr; type: functional; summary of the method: as §1
[11] = species on record: Rattus norvegicus; experiment: Radioligand binding in thyroid tissue after 2 hr; type: functional, Thyroid gland; summary of the method: as §1
[12] = species on record: Rattus norvegicus; experiment: Radioligand binding in thyroid tissue after 2 hr in rats given oral KI solution; type: functional, Thyroid gland
[13] = species on record: Rattus norvegicus; experiment: Radioligand binding in adrenal tissue after 24 hr r; type: functional; summary of the method: as §1
[14] = species on record: Rattus norvegicus; experiment: Radioligand binding in blood after 24 hr r; type: functional; summary of the method: as §1
[15] = species on record: Rattus norvegicus; experiment: (§2) Radioligand binding in brain tissue after 24 hr r; type: functional; summary of the method: as §1
[16] = species on record: Rattus norvegicus; experiment: as §2; type: functional; summary of the method: as §1; remark: listed apart in the source
[17] = species on record: Rattus norvegicus; experiment: Radioligand binding in heart tissue after 6 hr; type: functional; summary of the method: as §1
[18] = species on record: Rattus norvegicus; experiment: Radioligand binding in kidney tissue after 6 hr; type: functional; summary of the method: as §1
[19] = species on record: Rattus norvegicus; experiment: Radioligand binding in thyroid tissue after 6 hr; type: functional, Thyroid gland; summary of the method: as §1
[20] = species on record: Rattus norvegicus; experiment: Radioligand binding in thyroid tissue after 24 hr r; type: functional, Thyroid gland; summary of the method: as §1
[21] = species on record: Rattus norvegicus; experiment: Radioligand binding in adrenal gland after 30 min; type: functional; summary of the method: as §1
[22] = species on record: Rattus norvegicus; experiment: Radioligand binding in blood after 30 min; type: functional; summary of the method: as §1
[23] = species on record: Rattus norvegicus; experiment: Radioligand binding in brain tissue after 30 min; type: functional; summary of the method: as §1
[24] = species on record: Rattus norvegicus; experiment: Radioligand binding in heart tissue after 30 min; type: functional; summary of the method: as §1
[25] = species on record: Rattus norvegicus; experiment: Radioligand binding in kidney tissue after 30 min; type: functional; summary of the method: as §1
[26] = species on record: Rattus norvegicus; experiment: Radioligand binding in thyroid tissue after 30 min; type: functional, Thyroid gland; summary of the method: as §1
[27] = species on record: Rattus norvegicus; experiment: Radioligand binding in adrenal gland after 5 min; type: functional; summary of the method: as §1
[28] = species on record: Rattus norvegicus; experiment: Radioligand binding in blood after 5 min; type: functional; summary of the method: as §1
[29] = species on record: Rattus norvegicus; experiment: Radioligand binding in brain tissue after 5 min; type: functional; summary of the method: as §1
[30] = species on record: Rattus norvegicus; experiment: Radioligand binding in heart tissue after 5 min; type: functional; summary of the method: as §1
[31] = species on record: Rattus norvegicus; experiment: Radioligand binding in kidney tissue after 5 min; type: functional; summary of the method: as §1
[32] = species on record: Rattus norvegicus; experiment: Radioligand binding in thyroid tissue after 5 min; type: functional, Thyroid gland; summary of the method: as §1
[33] = species on record: Rattus norvegicus; experiment: Radioligand binding in adrenal tissue after 6 hr; type: functional; summary of the method: as §1
[34] = species on record: Rattus norvegicus; experiment: Radioligand binding in blood after 6 hr; type: functional; summary of the method: as §1
[35] = target: Translocator protein (Rattus norvegicus) (UniProt P16257); experiment: Reduced radioligand binding following 30 min intravenous 10 mg/kg PK11195 in adrenal gland; type: functional, organism-based; design: dose 10 mg/kg
[36] = target: Translocator protein (Rattus norvegicus) (UniProt P16257); experiment: Reduced radioligand binding following 30 min intravenous 10 mg/kg PK11195 in brain tissue; type: functional, organism-based; design: dose 10 mg/kg
[37] = target: Translocator protein (Rattus norvegicus) (UniProt P16257); experiment: Reduced radioligand binding following 30 min intravenous 10 mg/kg PK11195 in heart tissue; type: functional, organism-based; design: dose 10 mg/kg
[38] = target: Translocator protein (Rattus norvegicus) (UniProt P16257); experiment: Reduced radioligand binding following 30 min intravenous 10 mg/kg PK11195 in kidney tissue; type: functional, organism-based; design: dose 10 mg/kg
[39] = target: Translocator protein (Rattus norvegicus) (UniProt P16257); experiment: Reduced radioligand binding following 30 min intravenous 10 mg/kg PK11195 in lung tissue; type: functional, organism-based; design: dose 10 mg/kg
[40] = target: Translocator protein (Rattus norvegicus) (UniProt P16257); experiment: Reduced radioligand binding following 30 min intravenous 10 mg/kg PK11195 in submaxillary gland; type: functional, organism-based; design: dose 10 mg/kg
[41] = target: Translocator protein (Rattus norvegicus) (UniProt P16257); experiment: Reduced radioligand binding following 30 min intravenous 10 mg/kg PK11195 in blood; type: functional, organism-based; design: dose 10 mg/kg

Translocator protein (Rattus norvegicus), sequence (P16257 whole entry, looked up): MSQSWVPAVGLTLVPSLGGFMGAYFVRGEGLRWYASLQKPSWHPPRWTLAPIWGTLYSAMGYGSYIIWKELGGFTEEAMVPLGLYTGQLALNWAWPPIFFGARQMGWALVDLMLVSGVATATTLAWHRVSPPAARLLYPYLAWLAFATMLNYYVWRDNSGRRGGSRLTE
Translocator protein, sequence (P16257 whole entry, looked up): as above

CN1C(=O)CN=C(c2ccc(I)cc2)c2cc(Cl)ccc21
Ki [1]: > 1000 nM
Ki [2]: 13.6 nM
Change [3]: -75%
Activity [4]: 0.02
Activity [5]: 0.03
Activity [6]: 2.38
Activity [7]: 0.1
Activity [8]: 0.35
Activity [9]: 0.5
Activity [10]: 0.51
Activity [11]: 4.26
Activity [12]: 0.49
Activity [13]: 0.05
Activity [14]: 0.01
Activity [15]: 0.01
Activity [16]: 0.14
Activity [17]: 0.19
Activity [18]: 0.21
Activity [19]: 11.85
Activity [20]: 10.85
Activity [21]: 7.85
Activity [22]: 0.11
Activity [23]: 0.6
Activity [24]: 1.13
Activity [25]: 1.05
Activity [26]: 2.25
Activity [27]: 7.1
Activity [28]: 0.22
Activity [29]: 1
Activity [30]: 2.18
Activity [31]: 1.78
Activity [32]: 3.27
Activity [33]: 0.6
Activity [34]: 0.05
Distribution [35]: 1.74
Distribution [36]: 0.69
Distribution [37]: 0.76
Change ([37]; at 10 mg/kg): -34%
Distribution [38]: 0.74
Change ([38]; at 10 mg/kg): -35%
Distribution [39]: 0.58
Change ([39]; at 10 mg/kg): -46%
Distribution [40]: 0.74
Change ([40]; at 10 mg/kg): -49%
Distribution [41]: 0.16

CN1C(=O)CN=C(c2ccc(Cl)cc2)c2cc(Cl)ccc21 [RO-54864]
Ki [1]: > 1000 nM

CN1C(=O)CN=C(c2ccc(Cl)cc2)c2cc(I)ccc21
Ki [1]: > 1000 nM
Ki [2]: 13.3 nM
Activity [4]: 0.25
Activity [5]: 0.25
Activity [6]: 1.84
Activity [7]: 0.12
Activity [8]: 0.41
Activity [9]: 0.63
Activity [10]: 0.58
Activity [11]: 5.57
Activity [13]: 0.42
Activity [14]: 0.05
Activity [15]: 0.21
Activity [16]: 0.46
Activity [17]: 0.57
Activity [18]: 0.59
Activity [19]: 17.28
Activity [20]: 17.2
Activity [21]: 3.63
Activity [22]: 0.15
Activity [23]: 0.46
Activity [24]: 0.77
Activity [25]: 0.74
Activity [26]: 4.42
Activity [27]: 4.85
Activity [28]: 0.2
Activity [29]: 0.75
Activity [30]: 1.15
Activity [31]: 1.1
Activity [32]: 1.5
Activity [33]: 1.3
Activity [34]: 0.12
